Measured values reported in ChEMBL document CHEMBL3352508, “Discovery and early clinical development of 2-{6-[2-(3,5-dichloro-4-pyridyl)acetyl]-2,3-dimethoxyphenoxy}-N-propylacetamide (LEO 29102), a soft-drug inhibitor of phosphodiesterase 4 for topical treatment of atopic dermatitis” (J Med Chem, 2014).

Tests used:
[1] = molecular target: 3',5'-cyclic-AMP phosphodiesterase 4D (Homo sapiens, UniProt Q08499); assay: Inhibition of human recombinant PDE4D after 1 hr by SPA in presence of radioactively labeled cAMP
Method in brief: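 Recombinant human PDE4D (NM_006203) incubated 1 h with test compound up to 10 μM, 1 × 10⁻⁵ M cAMP and 0.021 MBq radiolabelled cAMP tracer. Substrate cleavage read by binding of AMP product to SPA beads. IC₅₀ is the molar concentration giving 50% inhibition of cleavage relative to controls, reported as a range.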

PBMC = assay: Inhibition of LPS-induced TNFalpha release in human PBMC preincubated for 30 mins before LPS stimulation measured after 18 hrs by TR-FRET assay; type: functional, cell-based
Method in brief: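 PBMCs isolated from buffy coats (blood diluted 1:1 with saline, Lymphoprep). Supernatant TNF-α measured by TR-FRET (665/620 nm). IC₅₀ taken from inhibition curves, with LPS-stimulated and unstimulated wells as controls.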

[2] = molecular target: cAMP and cAMP-inhibited cGMP 3',5'-cyclic phosphodiesterase 10A (Homo sapiens) (UniProt Q9Y233); assay: Inhibition of PDE10 (unknown origin) at 1 uM
[3] = molecular target: High affinity 3',5'-cyclic-AMP phosphodiesterase 7A (Homo sapiens) (UniProt Q13946); assay: Inhibition of PDE7 (unknown origin) at 1 uM
[4] = molecular target: Phosphodiesterase 3 (Homo sapiens) (UniProt Q14432+Q13370); assay: Inhibition of PDE3 (unknown origin) at 1 uM; type: protein assay
[5] = molecular target: cGMP-specific 3',5'-cyclic phosphodiesterase (Homo sapiens) (UniProt O76074); assay: Inhibition of PDE5 (unknown origin) at 1 uM
[6] = molecular target: Phosphodiesterase 8 (Homo sapiens) (UniProt O95263+O60658); assay: Inhibition of PDE8 (unknown origin) at 1 uM; type: protein assay
[7] = molecular target: High affinity cGMP-specific 3',5'-cyclic phosphodiesterase 9A (Homo sapiens) (UniProt O76083); assay: Inhibition of PDE9 (unknown origin) at 1 uM
[8] = molecular target: Phosphodiesterase 1 (Homo sapiens) (UniProt P54750+Q01064+Q14123); assay: Inhibition of PDE1 (unknown origin) at 1 uM; type: protein assay
[9] = molecular target: Dual 3',5'-cyclic-AMP and -GMP phosphodiesterase 11A (Homo sapiens) (UniProt Q9HCR9); assay: Inhibition of PDE11 (unknown origin) at 1 uM
[10] = molecular target: cGMP-dependent 3',5'-cyclic phosphodiesterase (Homo sapiens) (UniProt O00408); assay: Inhibition of PDE2 (unknown origin) at 1 uM
[11] = Genotoxicity in p53 competent human TK6 cells after 24 hrs by GreenScreen HC assay; type: toxicity, cell-based; conditions: tk6, 24 h
Mus musculus = assay: Antiinflammatory activity in topical allergic contact dermatitis mouse model assessed as inhibition of TNFalpha in tissue at 0.003 mg administered topically; type: functional

Chain of 3',5'-cyclic-AMP phosphodiesterase 4D (Q08499 whole entry): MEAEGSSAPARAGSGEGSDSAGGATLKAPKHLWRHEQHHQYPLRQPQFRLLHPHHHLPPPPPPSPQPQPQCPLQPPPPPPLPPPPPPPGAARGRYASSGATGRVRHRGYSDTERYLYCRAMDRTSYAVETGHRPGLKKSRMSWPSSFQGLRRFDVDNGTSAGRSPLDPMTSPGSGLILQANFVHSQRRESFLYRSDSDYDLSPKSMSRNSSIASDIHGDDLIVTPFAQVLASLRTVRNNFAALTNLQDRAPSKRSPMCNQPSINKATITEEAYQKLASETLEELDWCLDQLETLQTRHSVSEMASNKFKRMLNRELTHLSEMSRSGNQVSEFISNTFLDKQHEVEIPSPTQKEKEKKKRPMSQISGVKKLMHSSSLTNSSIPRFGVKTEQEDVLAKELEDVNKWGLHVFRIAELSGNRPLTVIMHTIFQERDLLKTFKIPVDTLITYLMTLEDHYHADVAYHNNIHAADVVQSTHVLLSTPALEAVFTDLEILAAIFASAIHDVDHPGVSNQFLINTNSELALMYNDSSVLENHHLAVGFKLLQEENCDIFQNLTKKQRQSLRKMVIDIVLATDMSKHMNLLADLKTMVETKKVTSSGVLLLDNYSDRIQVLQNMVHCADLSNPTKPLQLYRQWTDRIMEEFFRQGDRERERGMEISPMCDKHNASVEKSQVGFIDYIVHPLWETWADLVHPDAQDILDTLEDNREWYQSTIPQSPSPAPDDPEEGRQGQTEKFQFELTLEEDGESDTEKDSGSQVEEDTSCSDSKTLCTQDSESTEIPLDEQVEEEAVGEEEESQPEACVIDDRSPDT
Chain of Phosphodiesterase 8 (Homo sapiens) (O60658 whole entry, looked up): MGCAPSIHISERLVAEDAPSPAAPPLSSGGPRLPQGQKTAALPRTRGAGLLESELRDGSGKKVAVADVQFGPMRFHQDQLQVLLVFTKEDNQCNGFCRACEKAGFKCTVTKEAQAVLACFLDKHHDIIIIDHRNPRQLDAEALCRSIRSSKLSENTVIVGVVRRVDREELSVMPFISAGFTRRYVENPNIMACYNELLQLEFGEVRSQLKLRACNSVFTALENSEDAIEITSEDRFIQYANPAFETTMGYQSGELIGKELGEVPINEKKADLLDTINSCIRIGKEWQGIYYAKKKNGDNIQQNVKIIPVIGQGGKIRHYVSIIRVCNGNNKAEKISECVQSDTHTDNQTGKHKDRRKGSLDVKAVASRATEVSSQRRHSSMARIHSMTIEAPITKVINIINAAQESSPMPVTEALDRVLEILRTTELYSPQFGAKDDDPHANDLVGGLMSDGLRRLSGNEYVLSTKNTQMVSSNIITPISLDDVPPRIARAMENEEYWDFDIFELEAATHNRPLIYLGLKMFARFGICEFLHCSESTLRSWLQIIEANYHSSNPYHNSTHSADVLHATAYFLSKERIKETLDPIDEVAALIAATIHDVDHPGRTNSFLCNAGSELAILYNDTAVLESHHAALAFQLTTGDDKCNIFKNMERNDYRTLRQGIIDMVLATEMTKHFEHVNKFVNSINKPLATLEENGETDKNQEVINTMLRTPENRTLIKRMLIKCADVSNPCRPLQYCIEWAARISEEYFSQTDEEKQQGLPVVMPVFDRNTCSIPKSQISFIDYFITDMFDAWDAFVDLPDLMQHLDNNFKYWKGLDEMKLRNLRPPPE
Chain of Phosphodiesterase 8 (Homo sapiens) (O95263 whole entry, looked up): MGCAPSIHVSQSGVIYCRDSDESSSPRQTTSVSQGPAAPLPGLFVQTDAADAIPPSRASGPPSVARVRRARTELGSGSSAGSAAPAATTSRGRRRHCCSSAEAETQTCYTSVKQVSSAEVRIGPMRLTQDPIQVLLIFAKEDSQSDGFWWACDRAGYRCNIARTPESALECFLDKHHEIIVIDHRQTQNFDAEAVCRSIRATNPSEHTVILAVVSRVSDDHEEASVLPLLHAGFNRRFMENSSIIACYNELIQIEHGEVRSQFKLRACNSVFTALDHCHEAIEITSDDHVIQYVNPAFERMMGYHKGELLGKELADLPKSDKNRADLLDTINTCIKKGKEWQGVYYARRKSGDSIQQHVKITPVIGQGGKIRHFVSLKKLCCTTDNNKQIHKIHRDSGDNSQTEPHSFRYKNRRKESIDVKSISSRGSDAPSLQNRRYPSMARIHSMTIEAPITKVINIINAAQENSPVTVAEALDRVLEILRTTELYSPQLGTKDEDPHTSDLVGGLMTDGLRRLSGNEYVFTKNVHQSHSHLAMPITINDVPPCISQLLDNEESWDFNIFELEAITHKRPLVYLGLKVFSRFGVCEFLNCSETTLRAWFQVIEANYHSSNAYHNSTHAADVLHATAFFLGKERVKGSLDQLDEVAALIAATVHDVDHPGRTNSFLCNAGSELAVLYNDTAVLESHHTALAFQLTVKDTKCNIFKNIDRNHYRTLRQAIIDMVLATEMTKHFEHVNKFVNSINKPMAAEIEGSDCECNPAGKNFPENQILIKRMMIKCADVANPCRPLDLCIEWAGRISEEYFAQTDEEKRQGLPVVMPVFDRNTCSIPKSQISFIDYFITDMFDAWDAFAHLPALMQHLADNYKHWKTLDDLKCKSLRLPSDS
Chain of High affinity 3',5'-cyclic-AMP phosphodiesterase 7A (Homo sapiens) (Q13946 whole entry): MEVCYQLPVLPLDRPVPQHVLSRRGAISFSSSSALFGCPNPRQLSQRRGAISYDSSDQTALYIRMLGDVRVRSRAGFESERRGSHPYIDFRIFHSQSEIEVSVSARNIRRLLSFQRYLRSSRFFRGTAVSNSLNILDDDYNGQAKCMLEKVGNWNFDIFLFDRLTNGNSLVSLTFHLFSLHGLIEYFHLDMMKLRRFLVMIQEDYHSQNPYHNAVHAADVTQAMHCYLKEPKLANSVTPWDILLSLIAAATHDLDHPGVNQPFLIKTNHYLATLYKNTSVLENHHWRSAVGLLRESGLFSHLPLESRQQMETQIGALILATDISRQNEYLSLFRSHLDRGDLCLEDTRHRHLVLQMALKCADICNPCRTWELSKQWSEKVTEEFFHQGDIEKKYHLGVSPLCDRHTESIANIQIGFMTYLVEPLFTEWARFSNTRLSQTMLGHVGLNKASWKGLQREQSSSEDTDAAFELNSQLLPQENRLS
Chain of cAMP and cAMP-inhibited cGMP 3',5'-cyclic phosphodiesterase 10A (Homo sapiens) (Q9Y233 whole entry): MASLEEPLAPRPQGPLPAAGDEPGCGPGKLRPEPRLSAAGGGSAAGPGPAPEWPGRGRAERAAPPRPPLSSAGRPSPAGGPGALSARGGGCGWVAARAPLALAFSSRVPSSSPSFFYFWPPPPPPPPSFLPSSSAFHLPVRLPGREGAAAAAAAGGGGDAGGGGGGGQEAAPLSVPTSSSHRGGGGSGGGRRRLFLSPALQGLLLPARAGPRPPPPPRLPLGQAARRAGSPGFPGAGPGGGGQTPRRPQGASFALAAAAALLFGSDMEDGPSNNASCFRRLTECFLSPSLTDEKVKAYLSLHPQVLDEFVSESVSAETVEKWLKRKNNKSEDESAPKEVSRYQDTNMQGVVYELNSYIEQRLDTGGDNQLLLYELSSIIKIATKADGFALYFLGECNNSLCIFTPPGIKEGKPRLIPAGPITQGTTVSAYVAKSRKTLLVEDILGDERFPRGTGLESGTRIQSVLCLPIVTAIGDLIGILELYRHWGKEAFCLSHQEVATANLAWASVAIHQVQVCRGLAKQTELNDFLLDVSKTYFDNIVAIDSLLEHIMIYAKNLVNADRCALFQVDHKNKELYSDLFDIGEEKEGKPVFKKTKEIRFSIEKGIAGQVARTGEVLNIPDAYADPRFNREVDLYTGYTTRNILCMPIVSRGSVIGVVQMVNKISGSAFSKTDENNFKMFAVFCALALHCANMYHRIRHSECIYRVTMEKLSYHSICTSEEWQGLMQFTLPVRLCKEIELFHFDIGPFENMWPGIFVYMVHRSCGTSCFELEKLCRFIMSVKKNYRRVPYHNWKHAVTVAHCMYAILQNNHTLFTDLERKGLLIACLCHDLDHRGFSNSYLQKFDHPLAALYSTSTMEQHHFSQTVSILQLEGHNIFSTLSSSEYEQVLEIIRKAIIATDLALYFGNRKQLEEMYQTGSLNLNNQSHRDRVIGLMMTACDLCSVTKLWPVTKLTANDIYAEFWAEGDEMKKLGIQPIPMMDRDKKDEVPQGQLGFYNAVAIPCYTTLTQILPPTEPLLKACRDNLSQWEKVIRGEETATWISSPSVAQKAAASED
Chain of High affinity cGMP-specific 3',5'-cyclic phosphodiesterase 9A (Homo sapiens) (O76083 whole entry): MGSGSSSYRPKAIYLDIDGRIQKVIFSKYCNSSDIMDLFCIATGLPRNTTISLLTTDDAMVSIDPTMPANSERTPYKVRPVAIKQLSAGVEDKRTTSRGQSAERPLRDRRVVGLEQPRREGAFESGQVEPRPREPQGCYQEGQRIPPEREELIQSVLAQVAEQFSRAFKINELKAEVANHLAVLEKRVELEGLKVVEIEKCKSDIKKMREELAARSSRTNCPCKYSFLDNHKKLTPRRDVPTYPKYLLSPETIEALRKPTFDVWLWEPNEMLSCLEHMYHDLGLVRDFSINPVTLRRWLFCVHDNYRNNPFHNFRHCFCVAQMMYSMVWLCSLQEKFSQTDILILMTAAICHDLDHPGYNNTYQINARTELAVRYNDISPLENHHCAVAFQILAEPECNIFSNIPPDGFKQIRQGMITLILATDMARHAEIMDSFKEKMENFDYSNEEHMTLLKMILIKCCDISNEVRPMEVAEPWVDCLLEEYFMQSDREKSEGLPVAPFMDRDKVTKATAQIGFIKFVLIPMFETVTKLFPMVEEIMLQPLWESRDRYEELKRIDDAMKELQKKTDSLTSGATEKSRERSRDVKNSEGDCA

Structure (SMILES)	IC50 [1] [nM]	IC50 (PBMC) [nM]	further results
COc1ccc(C(=O)Cc2c(Cl)cncc2Cl)c(OC)c1OC	110	436	–
COc1ccc(C(=O)Nc2c(Cl)cncc2Cl)c(OC)c1OC	3790	> 5000	–
COc1ccc(C(=O)Cc2c(Cl)cncc2Cl)c(OC)c1OC1CCCC1	2010	9470	–
COc1ccc(C(=O)Cc2c(Cl)cncc2Cl)c(OCC(=O)O)c1OC	3760	> 10000	inhibition [2]: < 10%; inhibition [3]: < 10%; inhibition [4]: < 10%; inhibition [5]: < 10%; inhibition [6]: < 10%; inhibition [7]: < 10%; inhibition [8]: < 10%; inhibition [9]: < 10%; inhibition [10]: < 10%
COc1ccc(C(=O)Cc2c(Cl)cncc2Cl)c(OCc2ccccc2)c1OC	63	159	–
COc1ccc(C(=O)Cc2c(Cl)cncc2Cl)c(OCCc2ccc(C(=O)O)cc2)c1OC	17	135	–
CCCCC(=O)O[C@]1(C(=O)CO)[C@@H](C)C[C@H]2[C@@H]3CCC4=CC(=O)C=C[C@]4(C)[C@@]3(F)[C@@H](O)C[C@@]21C [BETAMETHASONE VALERATE]	–	–	inhibition (INH) (Mus musculus): 75%
COc1ccc(C(=O)Cc2c(Cl)cncc2Cl)c(OCC(=O)NCCO)c1OC	17	22	Activity [11]: Toxic

Continued by falling IC50 [1], values first:

IC50 [1] [nM]	Structure (SMILES)	IC50 (PBMC) [nM]	further results
17	COc1ccc(C(=O)Nc2c(Cl)cncc2Cl)cc1OC	19	–
13	COCCNC(=O)COc1c(C(=O)Cc2c(Cl)cncc2Cl)ccc(OC)c1OC	17	Activity [11]: Non-toxic
8	COc1ccc(C(=O)Cc2c(Cl)cncc2Cl)c(OCCc2ccc(O)cc2)c1OC	30	–
5	COc1ccc(C(=O)Cc2c(Cl)c[n+]([O-])cc2Cl)c(OCC(=O)NCc2ccccc2)c1OC	11	–
